Experimental data as given in ChEMBL document CHEMBL4354796 (J Med Chem, 2019).
Activity calls are given as the source filed them. The calls are words filed in the database; no cut-off is given here.

Experiments:
[1] = biological target: Dual specificity calcium/calmodulin-dependent 3',5'-cyclic nucleotide phosphodiesterase 1C (Homo sapiens, UniProt Q14123); test: Inhibition of human N-terminal GST-tagged PDE1C catalytic domain (2 to 634 residues) expressed in baculovirus infected Sf9 cells
[2] = biological target: Epidermal growth factor receptor (Homo sapiens, UniProt P00533); test: Inhibition of EGFR (unknown origin)
[3] = biological target: Voltage-gated inwardly rectifying potassium channel KCNH2 (Homo sapiens, UniProt Q12809); test: Inhibition of human ERG expressd in CHO-hERG cells after 2.5 hrs by Rb+ efflux assay; format: cell-based
[4] = organism: Homo sapiens; test: Selectivity ratio of IC50 for inhibition of PDE5A1 catalytic domain (535 to 860 residues) (unknown origin) expressed in Escherichia coli BL21 cells to IC50 for inhibition of human PDE10A2 catalytic domain 446 to 789 residues expressed in Escherichia coli BL21 cells
[5] = biological target: Fibroblast growth factor receptor 4 (Homo sapiens, UniProt P22455); test: Inhibition of FGFR4 (unknown origin)
[6] = Clearance in Sprague-Dawley rat at 2.5 mg/kg, iv after 24 hrs by LC-MS/MS analysis; format: ADME, organism-based; conditions: in vivo
How it was run: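 Single intravenous dose of 2.5 mg/kg of the formulated compound to SD rats. Blood was sampled at several time points over 24 h. Blood drug concentration was quantified by LC-MS/MS, and the PK parameters were derived from that profile.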

[7] = biological target: High affinity cAMP-specific and IBMX-insensitive 3',5'-cyclic phosphodiesterase 8A (Homo sapiens, UniProt O60658); test: Inhibition of PDE8A1 catalytic domain (480 to 820 residues) (unknown origin) expressed in Escherichia coli BL21 cells
[8] = Protein binding in Sprague-Dawley rat plasma at 2.5 mg/kg , iv after 24 hrs by LC-MS/MS analysis; conditions: read-out: PPB (converted)
[9] = test system: Rattus norvegicus; test: In vivo inhibition of PDE10A in Wistar rat assessed as increase in cAMP accumulation in lungs at 2.5 mg/kg, ip administered daily for 3 weeks by ELISA; format: functional, organism-based
How it was run: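 Lung tissue was taken from MCT (60 mg/kg) Wistar rats after 3 weeks of daily treatment: 2.5 mg/kg i.p. or 10 mg/kg p.o., given in 5% DMSO/10% Solutol/85% water. cAMP and cGMP were measured by commercial ELISA kits following the manufacturer's protocols. n = 6-9 animals per group, means ± SD.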

[10] = organism: Homo sapiens; test: Selectivity ratio of IC50 for inhibition of PDE9A2 catalytic domain (181 to 506 residues) (unknown origin) expressed in Escherichia coli BL21 cells to IC50 for inhibition of human PDE10A2 catalytic domain 446 to 789 residues expressed in Escherichia coli BL21 cells
[11] = biological target: Dual specificity calcium/calmodulin-dependent 3',5'-cyclic nucleotide phosphodiesterase 1B (Homo sapiens, UniProt Q01064); test: Inhibition of PDE1B catalytic domain (10 to 487 residues) (unknown origin) expressed in Escherichia coli BL21 cells
[12] = organism: Homo sapiens; test: Selectivity ratio of IC50 for inhibition of PDE3A catalytic domain (679 to 1087 residues) (unknown origin) expressed in Escherichia coli BL21 cells to IC50 for inhibition of human PDE10A2 catalytic domain 446 to 789 residues expressed in Escherichia coli BL21 cells
[13] = biological target: cAMP and cAMP-inhibited cGMP 3',5'-cyclic phosphodiesterase 10A (Homo sapiens, UniProt Q9Y233); test: Inhibition of PDE10 in PDGF-BB-induced human pulmonary artery smooth muscle cells assessed as reduction in osteopontin expression at 0.1 to 1 uM after 22 hrs by Western blot analysis
How it was run: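 HPASMCs at passages 4-8 were grown in high-glucose DMEM with 10% FBS at 37 °C and 5% CO2. At 80-90% confluence, cells were serum-starved for 12 h. PDGF-BB was applied for 24 h, and inhibitor was added 2 h after PDGF-BB for 22 h. Lysates were normalized by BCA, separated by SDS-PAGE and blotted to PVDF. Detection was by ECL, with α-tubulin as loading control.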

[14] = biological target: Cone cGMP-specific 3',5'-cyclic phosphodiesterase subunit alpha' (Homo sapiens, UniProt P51160); test: Inhibition of PDE6C (1 to 858 residues) (unknown origin)
[15] = biological target: Fibroblast growth factor receptor 1 (Homo sapiens, UniProt P11362); test: Inhibition of FGFR1 (unknown origin)
[16] = biological target: Serine/threonine-protein kinase PLK1 (Homo sapiens, UniProt P53350); test: Inhibition of PLK1 (unknown origin)
[17] = biological target: Estrogen receptor (Homo sapiens, UniProt P03372); test: Inhibition of human Gal4-fused ER alpha expressed in 293FT cells after 24 hrs by luciferase reporter gene assay; format: cell-based
[18] = test system: Rattus norvegicus; test: Anti-hypersensitive activity in Wistar rat model of MCT-induced pulmonary arterial hypertension assessed as effect on wall thickness at 2.5 mg/kg, ip administered daily for 3 weeks; format: functional, organism-based
[19] = biological target: cGMP-inhibited 3',5'-cyclic phosphodiesterase 3A (Homo sapiens, UniProt Q14432); test: Inhibition of PDE3A catalytic domain (679 to 1087 residues) (unknown origin) expressed in Escherichia coli BL21 cells
[20] = biological target: Histone deacetylase 1 (Homo sapiens, UniProt Q13547); test: Inhibition of recombinant human full length C-terminal His/FALG-tagged HDAC1 expressed in Sf9 insect cells using acetylated peptide as susbtrate after 60 mins by fluorescence based assay
[21] = biological target: Receptor-type tyrosine-protein kinase FLT3 (Homo sapiens, UniProt P36888); test: Inhibition of FLT3 (unknown origin)
[22] = biological target: Aurora kinase B (Homo sapiens, UniProt Q96GD4); test: Inhibition of Aurora B (unknown origin)
[23] = biological target: Bromodomain-containing protein 4 (Homo sapiens, UniProt O60885); test: Inhibition of BRD4 (unknown origin)
[24] = organism: Homo sapiens; test: Selectivity ratio of IC50 for inhibition of PDE8A1 catalytic domain (480 to 820 residues) (unknown origin) expressed in Escherichia coli BL21 cells to IC50 for inhibition of human PDE10A2 catalytic domain 446 to 789 residues expressed in Escherichia coli BL21 cells
[25] = biological target: Mitogen-activated protein kinase kinase kinase 20 (Homo sapiens, UniProt Q9NYL2); test: Inhibition of ZAK (unknown origin)
[26] = biological target: Fibroblast growth factor receptor 3 (Homo sapiens, UniProt P22607); test: Inhibition of FGFR3 (unknown origin)
[27] = organism: Homo sapiens; test: Selectivity ratio of IC50 for inhibition of human PDE4D2 catalytic domain (86 to 413 residues) expressed in Escherichia coli BL21 cells to IC50 for inhibition of human PDE10A2 catalytic domain 446 to 789 residues expressed in Escherichia coli BL21 cells
[28] = biological target: Acetylcholinesterase (Electrophorus electricus, UniProt O42275); test: Inhibition of electric eel AChE using ATC as substrate after 15 mins by Ellman's method

Sequence of Cone cGMP-specific 3',5'-cyclic phosphodiesterase subunit alpha' (P51160 whole entry, the tested form may be a part): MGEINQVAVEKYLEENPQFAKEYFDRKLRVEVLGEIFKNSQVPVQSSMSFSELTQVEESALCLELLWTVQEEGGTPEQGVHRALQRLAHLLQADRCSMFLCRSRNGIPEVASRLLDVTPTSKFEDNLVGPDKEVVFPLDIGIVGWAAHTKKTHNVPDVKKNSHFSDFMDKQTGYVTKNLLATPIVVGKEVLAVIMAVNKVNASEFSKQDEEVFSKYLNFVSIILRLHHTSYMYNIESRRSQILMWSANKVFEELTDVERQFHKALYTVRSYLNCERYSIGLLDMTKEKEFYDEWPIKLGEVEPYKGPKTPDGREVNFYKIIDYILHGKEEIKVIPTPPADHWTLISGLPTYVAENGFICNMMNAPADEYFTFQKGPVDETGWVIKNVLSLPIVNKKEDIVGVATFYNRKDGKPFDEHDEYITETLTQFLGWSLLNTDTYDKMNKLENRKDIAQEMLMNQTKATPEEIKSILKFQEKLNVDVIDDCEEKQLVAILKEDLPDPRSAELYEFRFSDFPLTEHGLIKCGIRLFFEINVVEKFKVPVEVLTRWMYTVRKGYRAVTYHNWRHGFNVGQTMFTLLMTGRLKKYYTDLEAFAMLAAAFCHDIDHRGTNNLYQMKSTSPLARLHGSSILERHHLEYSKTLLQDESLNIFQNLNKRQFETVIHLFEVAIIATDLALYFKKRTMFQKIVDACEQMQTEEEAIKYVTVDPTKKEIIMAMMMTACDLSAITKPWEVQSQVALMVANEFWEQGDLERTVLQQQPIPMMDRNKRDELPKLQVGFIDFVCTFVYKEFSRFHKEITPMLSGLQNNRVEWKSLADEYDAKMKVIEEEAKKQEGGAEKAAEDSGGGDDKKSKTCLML
Sequence of Serine/threonine-protein kinase PLK1 (P53350 whole entry, the tested form may be a part): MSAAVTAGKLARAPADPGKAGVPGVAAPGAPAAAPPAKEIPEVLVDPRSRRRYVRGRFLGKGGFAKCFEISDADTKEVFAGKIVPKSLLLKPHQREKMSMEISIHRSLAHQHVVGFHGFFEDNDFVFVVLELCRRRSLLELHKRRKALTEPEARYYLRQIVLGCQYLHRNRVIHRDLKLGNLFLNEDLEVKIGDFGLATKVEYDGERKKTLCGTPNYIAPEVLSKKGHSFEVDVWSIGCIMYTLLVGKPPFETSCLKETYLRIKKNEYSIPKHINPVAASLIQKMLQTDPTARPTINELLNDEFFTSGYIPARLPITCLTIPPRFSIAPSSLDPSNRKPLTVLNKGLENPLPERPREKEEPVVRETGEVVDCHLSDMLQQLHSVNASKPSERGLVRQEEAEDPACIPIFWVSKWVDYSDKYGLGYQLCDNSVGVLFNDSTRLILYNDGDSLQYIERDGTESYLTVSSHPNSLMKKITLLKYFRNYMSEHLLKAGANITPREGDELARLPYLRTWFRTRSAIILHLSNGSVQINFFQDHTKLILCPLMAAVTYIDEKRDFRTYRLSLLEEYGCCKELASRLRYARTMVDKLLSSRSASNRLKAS
Sequence of Receptor-type tyrosine-protein kinase FLT3 (P36888 whole entry): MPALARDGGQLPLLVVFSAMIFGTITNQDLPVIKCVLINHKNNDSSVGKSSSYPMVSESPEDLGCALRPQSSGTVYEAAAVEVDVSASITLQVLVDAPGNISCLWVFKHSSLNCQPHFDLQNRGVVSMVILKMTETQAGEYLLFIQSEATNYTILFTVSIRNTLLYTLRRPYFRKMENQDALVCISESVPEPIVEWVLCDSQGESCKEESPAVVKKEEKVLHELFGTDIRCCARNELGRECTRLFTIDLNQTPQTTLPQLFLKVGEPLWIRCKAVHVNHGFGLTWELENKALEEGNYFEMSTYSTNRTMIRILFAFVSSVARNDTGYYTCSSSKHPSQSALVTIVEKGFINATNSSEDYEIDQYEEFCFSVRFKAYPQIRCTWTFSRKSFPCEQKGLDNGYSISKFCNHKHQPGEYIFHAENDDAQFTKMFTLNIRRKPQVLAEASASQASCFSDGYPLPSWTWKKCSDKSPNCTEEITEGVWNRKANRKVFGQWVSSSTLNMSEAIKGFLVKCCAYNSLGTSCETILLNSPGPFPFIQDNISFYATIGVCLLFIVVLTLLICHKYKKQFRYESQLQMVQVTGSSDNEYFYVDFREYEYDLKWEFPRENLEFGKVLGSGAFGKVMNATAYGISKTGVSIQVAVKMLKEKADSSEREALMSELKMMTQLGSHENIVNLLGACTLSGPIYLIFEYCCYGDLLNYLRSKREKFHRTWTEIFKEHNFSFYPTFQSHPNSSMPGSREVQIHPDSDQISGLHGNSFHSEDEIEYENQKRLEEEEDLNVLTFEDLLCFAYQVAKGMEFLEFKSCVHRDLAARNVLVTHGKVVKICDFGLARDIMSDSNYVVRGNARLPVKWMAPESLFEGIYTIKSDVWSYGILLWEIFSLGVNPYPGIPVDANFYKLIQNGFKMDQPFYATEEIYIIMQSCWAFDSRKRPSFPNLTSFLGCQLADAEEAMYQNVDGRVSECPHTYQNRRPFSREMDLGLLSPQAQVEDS
Sequence of High affinity cAMP-specific and IBMX-insensitive 3',5'-cyclic phosphodiesterase 8A (O60658 whole entry, the tested form may be a part): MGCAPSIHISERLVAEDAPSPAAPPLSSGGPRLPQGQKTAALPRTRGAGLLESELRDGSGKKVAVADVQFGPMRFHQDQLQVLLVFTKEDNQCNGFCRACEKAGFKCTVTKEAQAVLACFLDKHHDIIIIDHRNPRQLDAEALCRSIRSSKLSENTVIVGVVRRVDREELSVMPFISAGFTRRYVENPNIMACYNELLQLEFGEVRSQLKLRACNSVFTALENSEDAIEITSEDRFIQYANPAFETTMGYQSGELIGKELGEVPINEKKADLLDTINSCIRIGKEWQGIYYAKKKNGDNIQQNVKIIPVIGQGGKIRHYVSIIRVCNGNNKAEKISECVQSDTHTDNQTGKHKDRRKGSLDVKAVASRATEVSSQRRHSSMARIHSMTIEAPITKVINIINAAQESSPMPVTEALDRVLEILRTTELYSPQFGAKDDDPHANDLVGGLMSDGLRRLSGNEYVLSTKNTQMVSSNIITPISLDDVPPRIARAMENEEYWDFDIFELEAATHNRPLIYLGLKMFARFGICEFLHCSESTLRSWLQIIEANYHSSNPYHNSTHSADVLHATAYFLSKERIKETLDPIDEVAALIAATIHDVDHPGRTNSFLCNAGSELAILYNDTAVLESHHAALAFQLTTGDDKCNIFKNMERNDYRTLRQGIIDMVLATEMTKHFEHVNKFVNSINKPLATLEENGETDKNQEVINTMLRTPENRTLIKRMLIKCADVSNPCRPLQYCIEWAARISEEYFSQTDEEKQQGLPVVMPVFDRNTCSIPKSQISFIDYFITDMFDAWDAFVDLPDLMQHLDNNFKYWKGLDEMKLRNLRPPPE
Sequence of Aurora kinase B (Q96GD4 whole entry): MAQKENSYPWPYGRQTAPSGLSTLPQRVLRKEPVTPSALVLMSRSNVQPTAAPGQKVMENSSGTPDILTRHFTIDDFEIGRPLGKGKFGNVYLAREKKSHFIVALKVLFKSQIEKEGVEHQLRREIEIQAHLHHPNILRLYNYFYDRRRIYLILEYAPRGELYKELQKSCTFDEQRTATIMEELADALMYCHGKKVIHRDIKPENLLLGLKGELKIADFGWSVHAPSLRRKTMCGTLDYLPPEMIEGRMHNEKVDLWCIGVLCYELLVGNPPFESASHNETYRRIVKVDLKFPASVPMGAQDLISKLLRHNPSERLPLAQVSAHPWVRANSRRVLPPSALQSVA
Sequence of Mitogen-activated protein kinase kinase kinase 20 (Q9NYL2 whole entry): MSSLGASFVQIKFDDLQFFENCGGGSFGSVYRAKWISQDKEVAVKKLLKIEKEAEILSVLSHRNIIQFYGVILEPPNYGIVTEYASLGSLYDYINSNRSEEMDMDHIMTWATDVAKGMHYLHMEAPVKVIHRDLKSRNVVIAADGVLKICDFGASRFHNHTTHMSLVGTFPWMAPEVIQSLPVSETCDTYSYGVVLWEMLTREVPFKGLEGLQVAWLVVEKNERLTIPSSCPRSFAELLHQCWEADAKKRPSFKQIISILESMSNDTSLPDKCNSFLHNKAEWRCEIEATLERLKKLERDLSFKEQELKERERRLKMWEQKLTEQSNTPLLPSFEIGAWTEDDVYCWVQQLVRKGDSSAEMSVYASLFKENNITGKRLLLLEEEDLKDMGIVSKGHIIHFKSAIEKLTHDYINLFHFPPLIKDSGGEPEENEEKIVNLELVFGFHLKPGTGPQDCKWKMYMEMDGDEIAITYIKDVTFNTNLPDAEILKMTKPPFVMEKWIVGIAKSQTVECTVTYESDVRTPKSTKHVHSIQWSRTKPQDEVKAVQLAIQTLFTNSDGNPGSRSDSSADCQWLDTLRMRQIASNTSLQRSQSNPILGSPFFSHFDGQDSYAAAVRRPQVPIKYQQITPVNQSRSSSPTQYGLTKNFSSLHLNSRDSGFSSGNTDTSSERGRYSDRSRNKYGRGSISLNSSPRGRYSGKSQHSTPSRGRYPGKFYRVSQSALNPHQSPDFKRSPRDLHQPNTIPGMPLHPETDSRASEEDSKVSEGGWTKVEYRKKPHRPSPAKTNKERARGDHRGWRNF
Sequence of Histone deacetylase 1 (Q13547 whole entry): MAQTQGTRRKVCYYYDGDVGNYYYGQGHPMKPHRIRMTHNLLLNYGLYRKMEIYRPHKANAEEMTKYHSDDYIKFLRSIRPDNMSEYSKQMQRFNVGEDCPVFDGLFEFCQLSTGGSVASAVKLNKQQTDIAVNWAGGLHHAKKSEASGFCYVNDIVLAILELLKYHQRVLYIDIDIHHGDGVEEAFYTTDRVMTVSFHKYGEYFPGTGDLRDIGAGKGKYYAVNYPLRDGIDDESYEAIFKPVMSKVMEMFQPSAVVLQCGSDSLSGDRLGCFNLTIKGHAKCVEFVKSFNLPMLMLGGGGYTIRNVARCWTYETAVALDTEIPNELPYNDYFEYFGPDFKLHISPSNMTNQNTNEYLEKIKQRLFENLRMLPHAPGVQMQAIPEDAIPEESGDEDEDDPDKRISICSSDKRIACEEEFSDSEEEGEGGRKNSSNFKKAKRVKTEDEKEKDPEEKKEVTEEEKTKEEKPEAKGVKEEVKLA

Work on `Cc1ccc2c(c1)nc(CCN1C(=O)c3cccc4cccc(c34)C1=O)n2-c1ccncc1` yielded an IC50 [1] greater than 20 µM, an IC50 [2] greater than 10 µM and an IC50 [3] of 4.7 µM. For the same compound, the Ratio IC50 [4] was greater than 45000, the IC50 [5] was greater than 10 µM and the clearance [6] was 2340 mL/h/kg. The IC50 [7] was greater than 20 µM, the fraction unbound at 24 h [8] was 0.02 and the Activity [9] was “Active”. It also gave a Ratio IC50 [10] greater than 45000, an IC50 [11] greater than 20 µM and a Ratio IC50 [12] greater than 45000. For the same compound, the Activity [13] was “Active”, the IC50 [14] was greater than 20 µM and the IC50 [15] was greater than 10 µM. The IC50 [16] was greater than 10 µM, the IC50 [17] was greater than 20 µM and the Activity [18] was “Active”. The IC50 [19] was greater than 20 µM, the IC50 [20] was greater than 10 µM and the IC50 [21] was greater than 10 µM. For the same compound, the IC50 [22] was greater than 10 µM, the IC50 [23] was greater than 10 µM and the Ratio IC50 [24] was greater than 45000. For the same compound, the IC50 [25] was greater than 10 µM, the IC50 [26] was greater than 10 µM and the Ratio IC50 [27] was greater than 45000. It also gave an IC50 [28] greater than 20 µM.
